Published values collected from several papers.
Target: Tyrosine-protein kinase Fyn (FYN, Homo sapiens, UniProt P06241)

SMILES | assay | setting | quantity | value
Cn1cc(-c2cc(F)cc(N3CCn4c(cc5c4CCCC5)C3=O)c2CO)cc(Nc2ccc(N3CCN(C4COC4)CC3)cn2)c1=O | enzyme activity, inhibitor | 0.1 µM | inhibition | 8%
C#Cc1n[nH]c2c(-c3cn([C@@H](C)c4ccccn4)c(=O)[nH]c3=O)cc(F)cc12 | enzyme activity, inhibitor | 0.1 µM | inhibition | 1.4%
O=c1[nH]c2ccccc2n1C1CCN(Cc2ccc(-c3[nH]c4cc5ncnc5cc4nc3-c3ccccc3)cc2)CC1 | cell-free assay | 0.5 µM | remaining signal | 101%
C#Cc1n[nH]c2c(-c3cn([C@@H](C)c4ccccc4)c(=O)[nH]c3=O)cc(F)cc12 | enzyme activity, inhibitor | 0.1 µM | inhibition | 0.7%
O=C(Nc1cccnn1)N1CCN([C@@H]2CCOc3cc(C(F)(F)F)ccc32)CC1 | enzyme activity, inhibitor | 20 µM | inhibition | 0%
Cc1ncc(C)n2nc(/C=C/c3nc(N4CCCC4)cc(N4CCOCC4)n3)nc12 | enzyme activity, inhibitor | 10 µM | inhibition | 9%
COc1ncccc1-c1cnn2ccc(N3CCN(C(=O)OC(C)C)CC3)nc12 | binding, competition with immobilised ligand | 1 µM | remaining binding | 49%
N#CC1(c2ccccn2)CCN(Cc2cc(C(=O)O)c(=O)n3ccccc23)CC1 | cell-free assay, competition with immobilised ligand | 1 µM | remaining binding | 99%
Nc1ncc(-c2nc(N3CCOCC3)nc(N3CCOCC3)n2)c(C(F)F)n1 | binding, competition with immobilised ligand | 10 µM | remaining binding | 100%
CC(C)(C)c1cc(C=C(C#N)C#N)cc(Br)c1O | enzyme activity, inhibitor | 0.5 µM | remaining activity | 67.2%
Cn1cc(-c2cccc(N3CCc4c(sc5c4CC(C)(C)C5)C3=O)c2CO)cc(Nc2ccncn2)c1=O | enzyme activity, inhibitor | 1 µM | inhibition | 6%
Cn1cncc1[C@](O)(COc1ccc(C#N)cc1-c1ccc(OC(F)(F)F)cc1)c1ccc(C#N)cc1 | cell-free assay, competition with immobilised ligand | 1 µM | remaining binding | 100%
Cc1nn(C)cc1-c1nc2c(N3CCN(Cc4ccc(Cl)cc4)CC3)c(Cl)cnc2[nH]1 | binding, competition with immobilised ligand | 1 µM | remaining binding | 100%
